VLA-4 inh = inhibition in a human VLA-4 binding assay. 0.2% of 330,000 active. inhibition, % (about 7 µM as worked out from the volumes in the protocol). VLA-4 expressing cells, ligand binding flow cytometry; in the data active = inhibition above about 50%
Granule exo inh = lytic granule exocytosis inhibition; TALL-104 LAMP-1 surface exposure, flow cytometry; cells stimulated with thapsigargin and PMA; inhibition, % at 10 µM; 0.66% of 360,000 active;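 active = inhibition above about 55%, limit read from the data; inconclusive = no clear call, values can overlap the other calls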
FGF22 binding-1 = FGF22 (human) thermal shift binding | 1.5% of 340,000 active | recombinant FGF22 thermal shift, SYPRO orange fluorescence; percent of sucrose octasulfate shift, DMSO zero | activity (Tm shift, normalised), % at 9.99 µM;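 active = mean Tm shift, scaled 0 neutral to 100 positive control, at about 1.3% or above, every replicate too, limit read from the data; inconclusive = no clear call, values can overlap the other calls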
MT1-MMP act inh = MT1-MMP (human) activation inhibition; P50281; HT1080 RFP-PRO-GFP cells, GFP/RFP ratio fluorescence, overnight; percent of plate control window, DMSO zero; GFP/RFP ratio change, % at 20 µM; 0.061% of 360,000 active;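 active = GFP/RFP ratio change of at least 30% with cell ATP level not reduced by more than half and red fluorescence within 50% of control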
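Test system: HT1080 RFP-PRO-GFP cells; Benchmarks: DMSO and RFP-L50D-GFP cell wells; Timing: cells overnight before dosing, compound overnight, 37 °C, 5% CO2; Compound: one 20 µM compound dose with 1% DMSO; Read-out: GFP/RFP fluorescence ratio.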
ABCB6 inh MLPCN = blocks the human ABCB6 transporter | K562-ABCB6 porphyrin accumulation, flow cytometry, 1 h; hits give low values | Q9NP58 | 0.19% of 360,000 active | AID 602162 | fluorescence ratio to DMSO, % at 10 µM;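 active = fluorescence ratio to DMSO below 75%, the collection mean minus 3 SD; inconclusive = too few cells collected in the well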;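 also: signal is porphyrin accumulated inside mitochondria; lower ratio means ABCB6 inhibition with less porphyrin fluorescence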
DAGLB inh = blocks human DAGLB lipase activity; AID 504411; HEK293T DAGLB membrane lysate, EnzChek fluorogenic substrate; inhibition, % at 5.17 µM; 0.059% of 340,000 active; Q8NCG7; in the data active = inhibition above about 34%
FGF22 binding-2 = FGF22 (human) binding in thermal shift; shares compounds with FGF22 binding-1; recombinant FGF22 thermal shift, SYPRO orange fluorescence; thermal shift activity, °C (ΔTm) at 38 µM; 2% of 1,000 active;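 active = fitted rise in melting shift crosses a set limit at or below the top valid dose tested; inconclusive = flat fit at mid-level activity, or a poor quality fit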
TSA no protein = shows thermal shift signal without protein, FGF22 counter-screen. AC50, µM (highest dose often 38 µM). shares compounds with FGF22 binding-1. compound-only SYPRO orange thermal shift counter-screen, no protein. 2% of 1,000 active;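 active = rising signal whose fitted curve reaches the 0.54 level within the top valid dose, showing a melting point, actives reach about 13 µM in these data; inactive = the rest, including activity in the opposite direction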; also: value is where the raw curve crosses a fixed level and not half-maximal
Exocytosis CP01 = lytic granule exocytosis inhibition; shares compounds with Granule exo inh; TALL-104 cells, LAMP-1 externalization, flow cytometry; stimulated with PMA plus thapsigargin; inhibition, % at 10 µM; 11% of 1,500 active; AID 651954; in the data active = inhibition above about 60%
Of the large screens only hits and unclear results are named; the others gave an inactive call (follow-up assays come after a bar, where shown). The list is not random: actives were taken first. Their share in the collection is about 2%.

O=C(C[C@H]1CC[C@H](NC(=O)Nc2cc(F)ccc2F)[C@@H](CO)O1)Nc1ccc(-c2ccccc2)cc1	FGF22 binding-1 1.6 (no result: VLA-4 inh, Granule exo inh, MT1-MMP act inh, ABCB6 inh MLPCN, DAGLB inh) | FGF22 binding-2 inactive | TSA no protein inactive
Cn1c(=O)[nH]c(=O)c2c1nc(SCC(O)CO)n2CCCc1ccccc1 (stereo not given)	FGF22 binding-1 1.4 | FGF22 binding-2 inactive | TSA no protein inactive
CCN(CC)CCn1c(=N)n(CC(=O)c2ccc(C)cc2)c2ccccc21	Granule exo inh 56 | Exocytosis CP01 inactive
COc1ccc(OC(C)C(=O)N(C)Cc2nc(-c3cccc(C)c3)no2)cc1 (stereo not given)	FGF22 binding-1 1.6 | FGF22 binding-2 inactive | TSA no protein inactive
CC(=O)C1=C(O)C(=O)N(c2ccc(S(=O)(=O)Nc3nccs3)cc2)C1c1ccc(F)cc1 (stereo not given)	FGF22 binding-1 1.7 | FGF22 binding-2 inactive | TSA no protein inactive
O=C(Nc1cc(Cl)cc(Cl)c1)N[C@H]1CC[C@H](CCNS(=O)(=O)c2cccc(F)c2)O[C@@H]1CO	FGF22 binding-1 2.4 (no result: VLA-4 inh, Granule exo inh, MT1-MMP act inh, ABCB6 inh MLPCN, DAGLB inh) | FGF22 binding-2 inactive | TSA no protein inactive
O=C(NC[C@@H]1[C@H](c2ccccc2)[C@H](CO)N1C(=O)Cc1cccnc1)C1CC1	FGF22 binding-1 1.4 (no result: VLA-4 inh, Granule exo inh, MT1-MMP act inh, ABCB6 inh MLPCN, DAGLB inh) | FGF22 binding-2 inactive | TSA no protein inactive
Cc1ccc(NC(=O)c2ccc(S(=O)(=O)NCc3cccnc3)cc2)c(C)c1	FGF22 binding-1 1.6 (no result: MT1-MMP act inh) | FGF22 binding-2 inactive | TSA no protein inactive
CCOC(=O)C1CCN(CC(C)(C)NS(=O)(=O)c2ccc(C)cc2)CC1	none
CC(C)[C@H](CN(N=O)[C@@H](Cc1ccccc1)CN(C)N=O)N(CCc1ccccc1)N=O	none (no result: VLA-4 inh)
C/C(=N\NC(=O)c1ccccc1O)c1cccs1	none
N#CC(C#N)=C1NC(N)=C(C#N)C(c2ccccc2)=C1C#N	FGF22 binding-1 2.1 | FGF22 binding-2 inactive | TSA no protein inactive
Cc1ccc(S(=O)(=O)N(C)S(=O)(=O)c2ccc(C)cc2)cc1	none
C=CCOc1ccc(C(=O)c2ccccc2)c(OCC(=O)NC2(C#N)CCCC2)c1	Granule exo inh 61 | Exocytosis CP01 inactive
COc1cc(NC(=O)c2cccs2)c(OC)cc1NC(=O)Nc1ccc(F)cc1	FGF22 binding-1 1.4 | FGF22 binding-2 inactive | TSA no protein inactive
CCOC(=O)c1ccccc1NC1c2ccccc2C(=O)N1c1cc(C)ccn1 (stereo not given)	none
O=C(NNC(=O)c1ccccc1O)c1ccc(NS(=O)(=O)c2ccc(F)c(F)c2)cc1	FGF22 binding-1 1.8 | FGF22 binding-2 inactive | TSA no protein inactive
Cc1ccc(S(=O)(=O)NCc2cccnc2)cc1C	FGF22 binding-1 3.2 | FGF22 binding-2 inactive | TSA no protein inactive
CCOc1ccc(NC(=O)CC2C(=O)N(c3ccc(OC)cc3)C(=S)N2Cc2ccccn2)cc1 (stereo not given)	FGF22 binding-1 2.0 | FGF22 binding-2 inactive | TSA no protein inactive
CO[C@H](CN(C)C(=O)c1ccccc1F)[C@H](C)CN([C@H](C)CO)S(=O)(=O)c1ccc(Cl)cc1	none (no result: VLA-4 inh, Granule exo inh, MT1-MMP act inh, ABCB6 inh MLPCN, DAGLB inh)
O=C(CCc1ccccc1)c1c(O)cc(O)cc1O	FGF22 binding-1 21 | FGF22 binding-2 inactive | TSA no protein inactive
CCC(=O)Nc1ccc2c(c1)C(=O)N(C)[C@@H]1CC[C@H](CC(=O)NCCc3ccncc3)O[C@H]1CO2	none (no result: VLA-4 inh, Granule exo inh, MT1-MMP act inh, ABCB6 inh MLPCN, DAGLB inh)
O=C(CN1C(=O)c2ccccc2C1=O)N1CCCCC1	none (no result: FGF22 binding-1, MT1-MMP act inh)
Cc1ccc(-c2c[n+](CC(=O)Nc3ccc(C)cc3C)c3n2CCC3)cc1	FGF22 binding-1 14 | FGF22 binding-2 inactive | TSA no protein inactive
C[C@H](CO)N1C[C@H](C)[C@H](CN(C)S(=O)(=O)c2cn(C)cn2)Oc2ccc(NC(=O)Cn3cnnn3)cc2C1=O	none (no result: VLA-4 inh, Granule exo inh, MT1-MMP act inh, ABCB6 inh MLPCN, DAGLB inh)
c1cc2c3c(cccc3c1)NC1(CCCCCC1)N2	none (no result: FGF22 binding-1)
COc1ccc([C@@H]2CC=C(C(=O)O)[C@H](c3ccc(C)cc3)N2S(=O)(=O)c2ccccc2C)cc1	none
COc1ccc(S(=O)(=O)N[C@H]2CC[C@H](CC(=O)N3CCc4ccccc4C3)O[C@@H]2CO)cc1	FGF22 binding-1 17 (no result: VLA-4 inh, Granule exo inh, MT1-MMP act inh, ABCB6 inh MLPCN, DAGLB inh) | FGF22 binding-2 inactive | TSA no protein inactive
Cc1cccc(S(=O)(=O)N2C[C@H](O)COC[C@@H]3O[C@@H](CC(=O)N4CCN(C)CC4)CC[C@H]32)c1	none (no result: VLA-4 inh, Granule exo inh, MT1-MMP act inh, ABCB6 inh MLPCN, DAGLB inh)
CC=Cc1ccc2n(c1=O)C[C@H]1[C@H](CO)[C@@H](C(=O)NCC3CC3)[C@@H]2N1C(=O)C1CC1 (mixture of isomers)	none (no result: VLA-4 inh, Granule exo inh, MT1-MMP act inh, ABCB6 inh MLPCN, DAGLB inh)
O=C(N[C@@H]1C=C[C@@H](CC(=O)N2CCCCC2)O[C@@H]1CO)c1cccc(F)c1	FGF22 binding-1 1.8 (no result: VLA-4 inh, Granule exo inh, MT1-MMP act inh, ABCB6 inh MLPCN, DAGLB inh) | FGF22 binding-2 inactive | TSA no protein inactive
COc1ccc(Nc2nnc(-c3ccncc3)s2)cc1Cl	FGF22 binding-1 1.5 | FGF22 binding-2 inactive | TSA no protein inactive
COc1ccccc1CNC(=O)C1(C)Oc2cccnc2NC1=O (stereo not given)	none
CCNC(=O)Nc1ccc2c(c1)C(=O)N(C)[C@@H]1CC[C@@H](CC(=O)NCc3cccc(F)c3)O[C@H]1CO2	none (no result: VLA-4 inh, Granule exo inh, MT1-MMP act inh, ABCB6 inh MLPCN, DAGLB inh)
CO[C@H]1CN(C)C(=O)c2ccc(NC(=O)C3CC3)cc2OC[C@H](C)N(C(=O)c2ccccc2)C[C@@H]1C	none (no result: VLA-4 inh, Granule exo inh, MT1-MMP act inh, ABCB6 inh MLPCN, DAGLB inh)
COCCCNC(=O)[C@@]1(CCS(=O)(=O)c2ccccc2)COC(c2ccc(OCCCO)cc2)=N1	none (no result: VLA-4 inh, Granule exo inh, MT1-MMP act inh, ABCB6 inh MLPCN, DAGLB inh)
CO[C@@H]1CN(C)C(=O)c2ccc(NC(=O)C3CCOCC3)cc2OC[C@@H](C)N(C(=O)c2ccccc2)C[C@@H]1C	none (no result: VLA-4 inh, Granule exo inh, MT1-MMP act inh, ABCB6 inh MLPCN, DAGLB inh)
O=C(NCc1ccccc1Cl)c1cc(C(=O)C2CC2)c[nH]1	Granule exo inh 61 | Exocytosis CP01 inactive
COC(=O)CN1C(=S)N(c2ccc(F)cc2)C(=O)C1CC(=O)Nc1ccccc1 (stereo not given)	FGF22 binding-1 1.6 | FGF22 binding-2 inactive | TSA no protein inactive
CCOC(=O)c1ccc(S(=O)(=O)Nc2cc(C(=O)O)ccc2Cl)cc1	FGF22 binding-1 2.2 | FGF22 binding-2 inactive | TSA no protein inactive
O=C(C[C@H]1C=C[C@@H](NS(=O)(=O)c2ccccc2)[C@@H](CO)O1)N1CCc2ccccc2C1	none (no result: VLA-4 inh, Granule exo inh, MT1-MMP act inh, ABCB6 inh MLPCN, DAGLB inh)
CC(C)(C)C(=O)NC1CC2CCCC(C1)N2C(=O)Nc1ccccc1Cl (stereo not given)	none
